Assay results published in ChEMBL document CHEMBL1121767, “Synthesis and in vitro antimicrobial property of o-carborane derivatives” (1981).
In brackets after ≈: the same amount, converted by molar mass.

Columns and labels:
Candida albicans = assay: In vitro antifungal activity against Candida albicans; type: functional
Method in brief: (§1)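 Clinical isolates kept on Sabouraud's dextrose agar at 28 °C. Inocula at 1 × 10^5 CFU/mL: C. albicans yeast cells grown 48 h in Sabouraud's dextrose broth; A. fumigatus and T. asteroides conidia grown 14 days in that broth with 0.1% Tween 80. Microtiter twofold dilution in Sabouraud's dextrose broth, 100 to […] µg/mL, methanol ≤2%. Sealed, 37 °C, 48 h. MIC is the lowest concentration without visible growth.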

Trichophyton benhamiae = assay: In vitro antifungal activity against Trichophyton asteroides; type: functional, tricophyton asteroides; method in brief: as §1
Aspergillus fumigatus = assay: In vitro antifungal activity against Aspergillus fumigatus; type: functional; method in brief: as §1

SMILES | MIC (Candida albicans) [µg/mL] | MIC (Trichophyton benhamiae) [µg/mL] | MIC (Aspergillus fumigatus) [µg/mL]
Clc1ccccc1C(c1ccccc1)(c1ccccc1)n1ccnc1 [CLOTRIMAZOLE] | 3.1 (≈ 8.99 µM) | < 0.1 | 3.1 (≈ 8.99 µM)
C[C@@H]1[C@H](O)[C@@H](C)/C=C/C=C/C=C/C=C/C=C/C=C/C=C/[C@H](O[C@@H]2O[C@H](C)[C@@H](O)[C@H](N)[C@@H]2O)C[C@@H]2O[C@](O)(C[C@@H](O)C[C@@H](O)[C@H](O)CC[C@@H](O)C[C@@H](O)CC(=O)O[C@H]1C)C[C@H](O)[C@H]2C(=O)O [AMPHOTERICIN B] | 1.6 (≈ 1.73 µM) | 3.1 (≈ 3.35 µM) | 3.1 (≈ 3.35 µM)
